Assay results published in paper PMC3737387 (Nuclear medicine and biology, 2013).
Values joined by “and” are separate entries in the source; they are usually repeats but may differ in a detail not shown here. Identical values can stand only once.

Experiments:
[1] = test system: FAAH; details: URB597 2 mg/kg ip; cited from earlier work
[2] = biological target: T1, FAAH (Rattus norvegicus, UniProt P97612); test: Pharmacological blocking of [^11C]PF-04457845 uptake in rat brain; format: in vivo; details: control vs URB597 (2 mg/kg ip) pretreated group; 40 min post injection
T1 sequence (P97612 1-579): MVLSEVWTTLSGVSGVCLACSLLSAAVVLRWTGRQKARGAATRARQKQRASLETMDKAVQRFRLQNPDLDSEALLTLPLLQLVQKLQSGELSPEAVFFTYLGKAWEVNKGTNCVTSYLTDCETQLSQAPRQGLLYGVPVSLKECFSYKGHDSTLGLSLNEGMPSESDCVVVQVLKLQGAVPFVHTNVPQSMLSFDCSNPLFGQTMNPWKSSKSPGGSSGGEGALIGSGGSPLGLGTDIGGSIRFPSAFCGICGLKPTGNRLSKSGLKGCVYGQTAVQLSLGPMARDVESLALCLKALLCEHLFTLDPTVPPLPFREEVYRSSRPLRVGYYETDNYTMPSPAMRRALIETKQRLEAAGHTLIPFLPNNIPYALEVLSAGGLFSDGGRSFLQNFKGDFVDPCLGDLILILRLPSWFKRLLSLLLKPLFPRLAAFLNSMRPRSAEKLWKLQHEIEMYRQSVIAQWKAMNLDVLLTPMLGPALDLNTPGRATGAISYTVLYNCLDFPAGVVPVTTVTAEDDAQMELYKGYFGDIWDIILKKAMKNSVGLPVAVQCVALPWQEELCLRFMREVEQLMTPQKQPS

[3] = HPLC analysis of plasma metabolites; format: in vivo; details: rat
Method in brief: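 Heparinized rat trunk blood is centrifuged, and the plasma is acidified with 20% (v/v) of 50% aqueous acetic acid. It is loaded onto an HLB capture column, eluted with 1% acetonitrile (2 mL/min, 4 min), then backflushed with 60% acetonitrile/water + 0.1 N ammonium formate (pH 4) onto C18. Detection is by coincidence-mode radio-flow. Eluent switches to 100% ethanol after the parent to detect lipophilic metabolites. Peaks are decay-corrected and integrated.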

[4] = Ex vivo biodistribution of [^11C]PF-04457845 in conscious rat brain and plasma; details: for Ex vivo biodistribution, Cerebellum / Ex vivo biodistribution, Cortex / Ex vivo biodistribution, Hypothalamus / Ex vivo biodistribution, Plasma / Ex vivo biodistribution, Rest of Brain: n = 4
[5] = biological target: T1, FAAH; test: Irreversible binding of [^11C]PF-04457845 to FAAH in the rat brain; format: in vivo
[6] = test system: FAAH; details: Phase II crossover study, pain associated with osteoarthritis; cited from earlier work
[7] = test system: FAAH; details: rodents, cited from earlier work
[8] = test system: FAAH; details: previously reported; cited from earlier work
[9] = test system: FAAH; details: rodents; cited from earlier work

## NC(=O)c1cccc(-c2cccc(OC(=O)NC3CCCCC3)c2)c1 [URB597, 3′-carbamoyl-[1,1′-biphenyl]-3-yl-cyclohexylcarbamate]
[1]
  FAAH enzyme inactivated in rodent brains: > 90% and 90%

## O=C(Nc1cccnn1)N1CCC(=Cc2cccc(Oc3ccc(C(F)(F)F)cn3)c2)CC1 [[^11C]PF-04457845]
[2]
  specific to non-specific binding ratio, cerebellum: 3.4
  specific to non-specific binding ratio, cortex: 4.2
  specific to non-specific binding ratio, hypothalamus: 2.5
[3]; 15 min post injection
  parent radiotracer remaining in plasma: 82%
[3]; 40 min post injection
  parent radiotracer remaining in plasma: 73%
[3]; 60 min post injection
  parent radiotracer remaining in plasma: 66%
[3]; later time-points
  lipophilic metabolite, share of total radioactivity present in plasma: 3 – 3.5%
[4]; conscious rats, tail-vein injection, across regions and time points
  brain uptake: 1.2 to 4.4 SUV
[4]; rat, 2 min post iv injection
  Ex vivo biodistribution, Cerebellum: 1.87 ± 0.05 SUV
  Ex vivo biodistribution, Cortex: 2.22 ± 0.06 SUV
  Ex vivo biodistribution, Hypothalamus: 1.29 ± 0.05 SUV
  Ex vivo biodistribution, Plasma: 1.03 ± 0.19 SUV
  Ex vivo biodistribution, Rest of Brain: 1.51 ± 0.08 SUV
[4]; rat, 15 min post iv injection
  Ex vivo biodistribution, Cerebellum: 3.17 ± 0.10 SUV
  Ex vivo biodistribution, Cortex: 3.64 ± 0.24 SUV
  Ex vivo biodistribution, Hypothalamus: 1.96 ± 0.10 SUV
  Ex vivo biodistribution, Plasma: 0.33 ± 0.04 SUV
  Ex vivo biodistribution, Rest of Brain: 2.44 ± 0.07 SUV
[4]; rat, 40 min post iv injection
  Ex vivo biodistribution, Cerebellum: 3.56 ± 0.10 SUV
  Ex vivo biodistribution, Cortex: 4.11 ± 0.30 SUV
  Ex vivo biodistribution, Hypothalamus: 2.18 ± 0.20 SUV
  Ex vivo biodistribution, Plasma: 0.12 ± 0.01 SUV
  Ex vivo biodistribution, Rest of Brain: 2.77 ± 0.24 SUV
[4]; rat, 60 min post iv injection
  Ex vivo biodistribution, Cerebellum: 3.42 ± 0.34 SUV
  Ex vivo biodistribution, Cortex: 3.92 ± 0.37 SUV
  Ex vivo biodistribution, Hypothalamus: 2.10 ±0.31 SUV
  Ex vivo biodistribution, Plasma: 0.09 ± 0.03 SUV
  Ex vivo biodistribution, Rest of Brain: 2.59 ± 0.19 SUV
[4]; rat, post injection
  time at which brain uptake reaches a plateau: 40 min
[5]; rat whole brain, ([95/5]-1)
  SBR (specific to non-specific binding ratio) to FAAH from extraction studies: > 18
[5]; rat, 2 min post injection
  radioactivity irreversibly bound to brain tissue: 84%
[5]; rat, 40 min post injection
  extractable brain radioactivity: 2%
  radioactivity in whole brain that is FAAH-bound: > 95%
  radioactivity irreversibly bound to brain tissue: 98%
[5]; rat, after ip pre-treatment with URB597 (2 mg/kg)
  radioactivity bound to brain parenchyma: 5%

## O=C(Nc1cccnn1)N1CCC(=Cc2cccc(Oc3ccc(C(F)(F)F)cn3)c2)CC1 [PF-04457845]
[6]
  analgesic effect: did not induce an analgesic effect
  endocannabinoid levels in blood: modulate endocannabinoid levels in blood

## O=C(Nc1cccnn1)N1CCC(=Cc2cccc(Oc3ccc(OCC[18F])cn3)c2)CC1 [[^18F]PF-9811, 4-(3-((5-(2-[^18F]fluoroethoxy)pyridine-2-yl)oxy)benzylidene)-N-(pyridazin-3-yl)piperidine-1-carboxamide]
[7]; 90 min
  brain uptake in the cortex: 0.8 SUV
[7]
  specific to non-specific binding ratios: 2.3 – 2.6

## O=[11C](NC1CCCCC1)Oc1ccc(O)c(-c2ccccc2)c1 [[^11C]CURB, [^11C-carbonyl]-6-hydroxy-[1,1′-biphenyl]-3-yl-cyclohexylcarbamate]
[8]
  level of specific binding: 80%

## COc1ccc(NC(=O)Oc2ccc[11c](-c3ccccc3)c2)cc1 [[^11C]1,1′-biphenyl-3-yl-(4-methoxyphenyl)carbamate]
[9]
  brain uptake: low brain uptake
  specific binding: no detectable specific binding
